Experimental data from different studies.
Lines come from different studies, so protocols differ.
PI4KB: Phosphatidylinositol 4-kinase beta (PI4KB, Homo sapiens, UniProt Q9UBF8)
SPHK2: Sphingosine kinase 2 (SPHK2, Homo sapiens, UniProt Q9NRA0)
CA4: Carbonic anhydrase 4 (CA4, Homo sapiens, UniProt P22748)
HDAC4: Histone deacetylase 4 (HDAC4, Homo sapiens, UniProt P56524)
cah: cah (Neisseria gonorrhoeae, UniProt Q50940)

CCC(=O)N1CCC(C(=O)NCC(=O)N2CCN(c3nc(-c4cnc(N)nc4C(F)F)nc(N4CCOCC4)n3)CC2)CC1  Kd (PI4KB; binding, competition with immobilised ligand): > 30000 nM
CCCc1ccc(CCc2ccc(-c3noc([C@@H]4CCCN4C(=N)N)n3)cc2C(F)(F)F)cc1  Ki (SPHK2; enzyme activity, inhibitor): 132 nM
NS(=O)(=O)c1cc(C2(O)CSC3=NCCN32)ccc1Cl (centres unmarked)  Kd (CA4; thermal stability, DSF; pH 7): 40 nM
[H]/N=C(\N)N1CCC[C@H]1c1nc(-c2ccc(OCC=Cc3ccc(C(F)(F)F)cc3)c(C(F)(F)F)c2)no1  Ki (SPHK2; enzyme activity, inhibitor): 105 nM
CCCN(CCCCOCCOCCOCCOCCOCC(=O)N[C@H](C(=O)N1C[C@H](O)C[C@H]1C(=O)NCc1ccc(-c2scnc2C)cc1)C(C)(C)C)C[C@@H](C)NC(=O)c1ccc(-c2noc(C(F)(F)F)n2)cc1  DC50 (HDAC4; protein level, degrader): 4 nM
CCCN1CCN(c2ccc(-c3cncc(Cl)c3N3CCC4(CCNC4=O)CC3)cc2)CC1  Kd (Oxidized purine nucleoside triphosphate hydrolase (NUDT1, Homo sapiens, UniProt P36639); cell-free assay; lysate): 2330 nM
CN(C)C1CCN(C(=O)c2ccc(NC(=O)Nc3ccc(-c4nc(N5CCOCC5)nc(N5CCOCC5)n4)cc3)cc2)CC1  Kd (PI4KB; binding, competition with immobilised ligand): > 30000 nM
FC(F)(F)c1ccc(C(c2c[nH]c3ccccc23)c2c[nH]c3ccccc23)cc1  Kd (Nuclear receptor subfamily 4immunitygroup A member 1 (NR4A1, Homo sapiens, UniProt P22736); binding, SPR): 3000 nM
NS(=O)(=O)c1nnc(NC(=O)CC2CCC2)s1  Ki (cah; enzyme activity, inhibitor): 5.8 nM
NS(=O)(=O)c1ccc(C(=O)CSCc2ccccc2)cc1  Kd (CA4; thermal stability, DSF; pH 7): 16 nM
NS(=O)(=O)c1nnc(NC(=O)C2CCCC2)s1  Ki (cah; enzyme activity, inhibitor): 14.1 nM
Cc1ccc(C(=O)Nc2ccc(Oc3cc4cnn(C)c4cc3-c3cn[nH]c3)c(F)c2)c(=O)n1-c1ccc(F)cc1  Kd (Platelet-derived growth factor receptor alpha (PDGFRA, Homo sapiens, UniProt P16234); binding, competition with immobilised ligand): 620 nM
NC(=O)c1ccc[n+]([C@@H]2O[C@H](COP(=O)([O-])OP(=O)(O)OC[C@H]3O[C@@H](n4cnc5c(N)ncnc54)[C@H](O)[C@@H]3O)[C@@H](O)[C@H]2O)c1  Kd (Inosine-5'-monophosphate dehydrogenase (Cryptosporidium parvum, UniProt Q8T6T2); binding): ≤ 2300 nM
Cc1ncsc1-c1ccc(CNC(=O)[C@@H]2C[C@@H](O)CN2C(=O)[C@@H](NC(=O)COCCOCCOCC(F)(F)c2cnc(-c3ccc(C(C(=O)NO)c4ccccc4F)cc3)nc2)C(C)(C)C)cc1 (mixture of isomers)  DC50 (HDAC4; protein level, degrader): 28 nM
CCOC(=O)[C@](CC)(CCCS(=O)(=O)CCOCCOCCNC(=O)OC(C)(C)C)NC(=O)c1ccc(C2CC2)c(Cc2ccc(F)cc2)n1  EC50 (Cannabinoid receptor 2 (Cnr2, Mus musculus, UniProt P47936); cAMP, agonist): 33 nM
N[C@@H](CCC(=O)O)C(=O)O  EC50 (Metabotropic glutamate receptor 7 (Grm7, Rattus norvegicus, UniProt P35400); calcium signal, agonist): 840000 nM
CC[C@H](NC(=O)[C@H](CS(=O)(=O)CC1CC1)N[C@@H](c1ccc(F)cc1)C(F)(F)F)C(=O)C(=O)NC1CC1  Ki (Procathepsin L (CTSL, Homo sapiens, UniProt P07711); enzyme activity, inhibitor, fluorescence; with preincubation): 0.25 nM
NS(=O)(=O)c1nnc(NC(=O)CC2CCCC2)s1  Ki (cah; enzyme activity, inhibitor): 34.6 nM
CC(=O)c1cc([N+](=O)[O-])c(Sc2cccc(Cl)c2Cl)s1  EC50 (Cathepsin K (CTSK, Homo sapiens, UniProt P43235); enzyme activity, inhibitor): > 50000 nM
CCCN(CCCCOCCOCCOCCOCC(=O)N[C@H](C(=O)N1C[C@H](O)C[C@H]1C(=O)NCc1ccc(-c2scnc2C)cc1)C(C)(C)C)C[C@@H](C)NC(=O)c1ccc(-c2noc(C(F)(F)F)n2)cc1  DC50 (HDAC4; protein level, degrader): 4 nM
Cc1cnc(-c2ccc(-c3ccc(NC(=O)Nc4c(F)cc(F)cc4F)cc3F)c3c2C(=O)NC3)[nH]1  Kd (Mitogen-activated protein kinase kinase kinase kinase 5 (MAP4K5, Homo sapiens, UniProt Q9Y4K4); binding, competition with immobilised ligand): 1.1 nM
CC1CCC(C(=O)Nc2nnc(S(N)(=O)=O)s2)CC1 (centres unmarked)  Ki (cah; enzyme activity, inhibitor): 8.7 nM
C=CC(=O)N1CCC(C(=O)NCC(=O)N2CCN(c3nc(-c4cnc(N)nc4C(F)F)nc(N4CCOCC4)n3)CC2)CC1  Kd (PI4KB; binding, competition with immobilised ligand): > 30000 nM
